Experimental data collected from several papers.
Each line is one published result; the experiments were not run side by side. In brackets after ≈: the same amount, converted by molar mass.

SMILES | tested on | test | system | setting | quantity | value
COc1ccc(NC(=O)NCc2cn(Cc3ccc(Br)cc3)nn2)cc1 | Huh-7 | cell growth or viability, CCK-8 | – | 50 µM, 72 h | viability | 86%
O=C(NCc1cn(Cc2ccc(Br)cc2)nn1)Nc1ccccc1Br | Huh-7 | cell growth or viability, CCK-8 | – | 50 µM, 72 h | viability | 72.9%
COc1ccc(NC(=O)NCc2cn(Cc3ccc(C)cc3)nn2)cc1 | Huh-7 | cell growth or viability, CCK-8 | – | 72 h | IC50 | > 50 µM
COc1ccc(Nc2cnnc3ccc(-c4cnc(N5CCN(C)CC5)nc4)cc23)cc1Cl | Trypanosoma cruzi | parasite growth | C2C12 | intracellular, amastigote | EC50 | 5.7 µM
O=C(Cn1ccnc1[N+](=O)[O-])NCc1ccccc1 | Trypanosoma cruzi | parasite growth | – | 24 h, trypomastigote | IC50 | 1.04 µg/mL
COc1ccc(NC(=O)Nc2cccc(-c3cn(Cc4ccc(C)cc4)nn3)c2)cc1 | Huh-7 | cell growth or viability, CCK-8 | – | 72 h | IC50 | 19.3 µM
O=C(NCc1cn(Cc2ccc(Cl)cc2)nn1)Nc1ccccc1Br | Huh-7 | cell growth or viability, CCK-8 | – | 50 µM, 72 h | viability | 65.6%
Cc1ccc(C(C)C)c(OC2=C(Cl)C(=O)c3ccccc3C2=O)c1 | Alternaria alternata | microbial growth, broth dilution | – | – | MIC | 12 µg/mL (≈ 35.2 µM)
COc1ccc(Nc2cnnc3cc(-c4cnc(N5CCCN(C)CC5)nc4)ccc23)cc1Cl | Trypanosoma cruzi | parasite growth | C2C12 | intracellular, amastigote | EC50 | 2 µM
O=C(Nc1cccc(-c2cn(Cc3ccc(Cl)cc3)nn2)c1)Nc1ccccc1Br | Huh-7 | cell growth or viability, CCK-8 | – | 50 µM, 48 h | viability | 53.1%
COc1ccc(NC(=O)Nc2cccc(-c3cn(Cc4cccc(Cl)c4)nn3)c2)cc1 | Huh-7 | cell growth or viability, CCK-8 | – | 50 µM, 72 h | viability | 10.8%
Cc1ccc(Nc2cnnc3ccc(-c4ccc(N5CCN(C)CC5)cc4)cc23)cn1 | Trypanosoma cruzi | parasite growth | C2C12 | intracellular, amastigote | EC50 | 3.3 µM
O=C(Nc1ccc(-c2cn(Cc3ccc(Cl)cc3)nn2)cc1)Nc1ccccc1Br | Huh-7 | cell growth or viability, CCK-8 | – | 50 µM, 72 h | viability | 87.2%
COc1ccc(Nc2cnnc3ccc(-c4ccc(N5CCN(C)CC5)cc4)cc23)cc1Cl | Trypanosoma cruzi | parasite growth | C2C12 | intracellular, amastigote | EC50 | 2.4 µM
COc1ccc(NC(=O)Nc2ccc(-c3cn(Cc4cccc(Cl)c4)nn3)cc2)cc1 | Huh-7 | cell growth or viability, CCK-8 | – | 72 h | IC50 | > 50 µM
O=C(NCc1cn(Cc2ccc(Cl)cc2)nn1)Nc1ccc(Cl)cc1 | Huh-7 | cell growth or viability, CCK-8 | – | 50 µM, 48 h | viability | 65.7%
COc1ccc(Nc2cnnc3ccc(-c4cnc(N5CCCN(C)CC5)nc4)cc23)cc1Cl | Trypanosoma cruzi | parasite growth | C2C12 | intracellular, amastigote | EC50 | 0.93 µM
COc1ccc(NC(=O)Nc2cccc(-c3cn(Cc4ccc(Cl)cc4)nn3)c2)cc1 | Huh-7 | cell growth or viability, CCK-8 | – | 50 µM, 48 h | viability | 67.1%
O=C(Nc1ccc(Cl)cc1)Nc1cccc(-c2cn(Cc3ccc(Cl)cc3)nn2)c1 | Huh-7 | cell growth or viability, CCK-8 | – | 50 µM, 72 h | viability | 15.6%
CN1CCN(c2ccc(-c3ccc4nncc(Nc5ncccn5)c4c3)cc2)CC1 | Trypanosoma cruzi | parasite growth | C2C12 | intracellular, amastigote | EC50 | 7.9 µM
Cc1ccccc1Cn1cc(-c2cccc(NC(=O)Nc3ccc(F)cc3)c2)nn1 | Huh-7 | cell growth or viability, CCK-8 | – | 50 µM, 48 h | viability | 46%
O=C(NCc1cn(Cc2cccc(Cl)c2)nn1)Nc1ccc(Cl)cc1 | Huh-7 | cell growth or viability, CCK-8 | – | 50 µM, 72 h | viability | 82.2%
Cc1ccc(Nc2cnnc3cc(-c4ccc(N5CCN(C)CC5)cc4)ccc23)cn1 | Trypanosoma cruzi | parasite growth | C2C12 | intracellular, amastigote | EC50 | 1.3 µM
